Experimental data reported in ChEMBL document CHEMBL2331220, “Benzimidazole clubbed with triazolo-thiadiazoles and triazolo-thiadiazines: new anticancer agents” (2013).

Tests used:
Type in all cases: functional
NCI-H23 = assay: Cytotoxicity against human NCI-H23 cells after 48 hrs by SRB assay; settings: NCI-H23, 48 h
Procedure, shortened: (§1)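 NCI 60-line five-dose screen. Cells were preincubated 24 h at 37 °C under 5% CO2 and 100% humidity, and time-zero plates were TCA-fixed when compound was added. Five 10-fold concentrations (0.01–100) were tested for 48 h. Cells were fixed with cold TCA (final 10%, 60 min, 4 °C), stained with 0.4% SRB for 10 min, and read at 515 nm. GI50, TGI and LC50 came from growth-percentage formulas, with out-of-range values given as > or <.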

NCI-H522 = assay: Cytotoxicity against human NCI-H522 cells after 48 hrs by SRB assay; settings: NCI-H522, 48 h; procedure, shortened: as §1
HT-29 = assay: Cytotoxicity against human HT-29 cells after 48 hrs by SRB assay; settings: HT-29, 48 h; procedure, shortened: as §1
OVCAR-5 = assay: Cytotoxicity against human OVCAR5 cells after 48 hrs by SRB assay; settings: OVCAR-5, 48 h; procedure, shortened: as §1
PC-3 = assay: Cytotoxicity against human PC3 cells after 48 hrs by SRB assay; settings: PC-3, 48 h; procedure, shortened: as §1
RPMI-8226 = assay: Cytotoxicity against human RPMI8226 cells after 48 hrs by SRB assay; settings: RPMI-8226, 48 h; procedure, shortened: as §1
KM12 = assay: Cytotoxicity against human KM12 cells after 48 hrs by SRB assay; settings: KM12, 48 h; procedure, shortened: as §1
HOP-62 = assay: Cytotoxicity against human HOP62 cells after 48 hrs by SRB assay; settings: HOP-62, 48 h; procedure, shortened: as §1
NCI/ADR-RES = assay: Cytotoxicity against human NCI/ADR-RES cells after 48 hrs by SRB assay; procedure, shortened: as §1
UO-31 = assay: Cytotoxicity against human UO31 cells after 48 hrs by SRB assay; settings: UO-31, 48 h
Procedure, shortened: (§2)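 NCI 60-line five-dose screen: cells plated, held 24 h at 37 °C, 5% CO₂ before treatment, with a TCA-fixed time-zero plate. Five final concentrations (0.01–100 µM, 10-fold dilutions) for 48 h. Cells fixed with cold TCA (10% final) and stained with 0.4% SRB in 1% acetic acid. Dye dissolved in 10 mM Tris and read at 515 nm. GI₅₀, TGI and LC₅₀ taken from percent-growth curves.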

OVCAR-3 = assay: Cytotoxicity against human OVCAR3 cells after 48 hrs by SRB assay; settings: OVCAR-3, 48 h; procedure, shortened: as §1
TK-10 = assay: Cytotoxicity against human TK10 cells after 48 hrs by SRB assay; settings: TK-10, 48 h; procedure, shortened: as §2
MCF7 = assay: Cytotoxicity against human MCF7 cells after 48 hrs by SRB assay; settings: MCF7, 48 h; procedure, shortened: as §1
ACHN = assay: Cytotoxicity against human ACHN cells after 48 hrs by SRB assay; procedure, shortened: as §1
SNB-19 = assay: Cytotoxicity against human SNB19 cells after 48 hrs by SRB assay; settings: SNB-19, 48 h; procedure, shortened: as §2
Malme-3M = assay: Cytotoxicity against human MALME-3M cells after 48 hrs by SRB assay; procedure, shortened: as §1
SNB-75 = assay: Cytotoxicity against human SNB75 cells after 48 hrs by SRB assay; settings: SNB-75, 48 h; procedure, shortened: as §2
UACC-62 = assay: Cytotoxicity against human UACC62 cells after 48 hrs by SRB assay; settings: UACC-62, 48 h; procedure, shortened: as §2
[1] = read-out: LC50 (the source's name)
[2] = read-out: pLC50 (the source's name) (converted)

O=C(CCc1nnc2sc(-c3ccc(Cl)cc3Cl)nn12)c1nc2ccccc2[nH]1
GI50 (NCI-H23; read-out: GI50): 719 nM | TGI (NCI-H23; read-out: TGI): 2480 nM | GI50 (NCI-H23; read-out: pGI50 (converted)): 724 nM | TGI (NCI-H23; read-out: pTGI (converted)): 2450 nM | GI50 (NCI-H522; read-out: GI50): 1280 nM | CC50 (NCI-H522; [1]): 6820 nM | TGI (NCI-H522; read-out: TGI): 2960 nM | GI50 (NCI-H522; read-out: pGI50 (converted)): 1290 nM | CC50 (NCI-H522; [2]): 6760 nM | TGI (NCI-H522; read-out: pTGI (converted)): 2950 nM | GI50 (HT-29; read-out: GI50): 362 nM | CC50 (HT-29; [1]): > 100000 nM | TGI (HT-29; read-out: TGI): 1810 nM | GI50 (HT-29; read-out: pGI50 (converted)): 363 nM | CC50 (HT-29; [2]): > 100000 nM | TGI (HT-29; read-out: pTGI (converted)): 1820 nM | GI50 (OVCAR-5; read-out: GI50): 1880 nM | CC50 (OVCAR-5; [1]): 8390 nM | TGI (OVCAR-5; read-out: TGI): 3980 nM | GI50 (OVCAR-5; read-out: pGI50 (converted)): 1910 nM | CC50 (OVCAR-5; [2]): 8320 nM | TGI (OVCAR-5; read-out: pTGI (converted)): 3980 nM | GI50 (PC-3; read-out: GI50): 695 nM | LC50 (concentration killing 50% of cells) (PC-3; read-out: LC50): > 100000 nM | TGI (PC-3; read-out: TGI): 3900 nM | GI50 (PC-3; read-out: pGI50 (converted)): 692 nM | LC50 (concentration killing 50% of cells) (PC-3; read-out: pLC50 (converted)): > 100000 nM | TGI (PC-3; read-out: pTGI (converted)): 3890 nM | GI50 (RPMI-8226; read-out: GI50): 352 nM | CC50 (RPMI-8226; [1]): > 100000 nM | TGI (RPMI-8226; read-out: TGI): 1760 nM | GI50 (RPMI-8226; read-out: pGI50 (converted)): 355 nM | CC50 (RPMI-8226; [2]): > 100000 nM | TGI (RPMI-8226; read-out: pTGI (converted)): 1780 nM | GI50 (KM12; read-out: GI50): 1160 nM | CC50 (KM12; [1]): 7700 nM | TGI (KM12; read-out: TGI): 2990 nM | GI50 (KM12; read-out: pGI50 (converted)): 1150 nM | CC50 (KM12; [2]): 7760 nM | TGI (KM12; read-out: pTGI (converted)): 3020 nM | GI50 (HOP-62; read-out: GI50): 576 nM | CC50 (HOP-62; [1]): 6160 nM | TGI (HOP-62; read-out: TGI): 2120 nM | GI50 (HOP-62; read-out: pGI50 (converted)): 575 nM | CC50 (HOP-62; [2]): 6170 nM | TGI (HOP-62; read-out: pTGI (converted)): 2140 nM | GI50 (NCI/ADR-RES; read-out: GI50): 1560 nM | LC50 (NCI/ADR-RES; read-out: LC50): > 100000 nM | TGI (NCI/ADR-RES; read-out: TGI): 5800 nM | GI50 (NCI/ADR-RES; read-out: pGI50 (converted)): 1550 nM | LC50 (NCI/ADR-RES; read-out: pLC50 (converted)): > 100000 nM | TGI (NCI/ADR-RES; read-out: pTGI (converted)): 5750 nM | GI50 (UO-31; read-out: GI50): 576 nM | LC50 (UO-31; read-out: LC50): 4630 nM | TGI (UO-31; read-out: TGI): 2020 nM | GI50 (UO-31; read-out: pGI50 (converted)): 575 nM | LC50 (UO-31; read-out: pLC50 (converted)): 4680 nM | TGI (UO-31; read-out: pTGI (converted)): 2040 nM | GI50 (OVCAR-3; read-out: GI50): 514 nM | LC50 (OVCAR-3; read-out: LC50): 4600 nM | TGI (OVCAR-3; read-out: TGI): 1800 nM | GI50 (OVCAR-3; read-out: pGI50 (converted)): 513 nM | LC50 (OVCAR-3; read-out: pLC50 (converted)): 4570 nM | TGI (OVCAR-3; read-out: pTGI (converted)): 1820 nM | GI50 (TK-10; read-out: GI50): 2010 nM | LC50 (TK-10; read-out: LC50): 6300 nM | TGI (TK-10; read-out: TGI): 3550 nM | GI50 (TK-10; read-out: pGI50 (converted)): 2000 nM | LC50 (TK-10; read-out: pLC50 (converted)): 6310 nM | TGI (TK-10; read-out: pTGI (converted)): 3550 nM | GI50 (MCF7; read-out: GI50): 355 nM | LC50 (MCF7; read-out: LC50): 5970 nM | TGI (MCF7; read-out: TGI): 1500 nM | GI50 (MCF7; read-out: pGI50 (converted)): 355 nM | LC50 (MCF7; read-out: pLC50 (converted)): 6030 nM | TGI (MCF7; read-out: pTGI (converted)): 1510 nM | GI50 (ACHN; read-out: GI50): 339 nM | LC50 (50% lethal concentration) (ACHN; read-out: LC50): 4670 nM | TGI (ACHN; read-out: TGI): 1350 nM | GI50 (ACHN; read-out: pGI50 (converted)): 339 nM | LC50 (50% lethal concentration) (ACHN; read-out: pLC50 (converted)): 4680 nM | TGI (ACHN; read-out: pTGI (converted)): 1350 nM | GI50 (SNB-19; read-out: GI50): 1370 nM | CC50 (SNB-19; [1]): > 100000 nM | TGI (SNB-19; read-out: TGI): 5440 nM | GI50 (SNB-19; read-out: pGI50 (converted)): 1380 nM | CC50 (SNB-19; [2]): > 100000 nM | TGI (SNB-19; read-out: pTGI (converted)): 5500 nM | GI50 (Malme-3M; read-out: GI50): 762 nM | TGI (Malme-3M; read-out: TGI): 2940 nM | GI50 (Malme-3M; read-out: pGI50 (converted)): 759 nM | TGI (Malme-3M; read-out: pTGI (converted)): 2950 nM | GI50 (SNB-75; read-out: GI50): 1960 nM | CC50 (SNB-75; [1]): 17100 nM | TGI (SNB-75; read-out: TGI): 4650 nM | GI50 (SNB-75; read-out: pGI50 (converted)): 1950 nM | CC50 (SNB-75; [2]): 17000 nM | TGI (SNB-75; read-out: pTGI (converted)): 4680 nM | GI50 (UACC-62; read-out: GI50): 1060 nM | LC50 (concentration giving 50% net cell kill) (UACC-62; read-out: LC50): 5610 nM | TGI (UACC-62; read-out: TGI): 2440 nM | GI50 (UACC-62; read-out: pGI50 (converted)): 1070 nM | LC50 (concentration giving 50% net cell kill) (UACC-62; read-out: pLC50 (converted)): 5620 nM | TGI (UACC-62; read-out: pTGI (converted)): 2450 nM
